For 7 compounds, EC50 results are on record in ChEMBL document CHEMBL3120107, “Cytotoxic cardiac glycosides and coumarins from Antiaris toxicaria” (2014).

Molecules are shown by their SMILES. Converted amounts (≈) assume the structure as drawn.

Experiment [1] is described as follows: Cytotoxicity against human KBVIN cells assessed as growth inhibition after 72 hrs by SRB assay. The class given is functional. Conditions: Homo sapiens, KBVIN, 72 h; read-out: ED50 (the source's name). An outline of the steps:
(§1)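 Sulforhodamine B assay run by NCI-validated procedure. Cells grown at 37 °C under humidified 5% CO2 in RPMI-1640 with 25 mM HEPES, […] (w/v) sodium bicarbonate, 10% (v/v) FBS and 100 μg/mL kanamycin. Compounds came from DMSO stocks, with final DMSO ≤ 1% (v/v). Continuous exposure for 72 h. ED50 (μg/mL, 50% cell-number reduction) interpolated from dose-response data. Triplicate tests. Doxorubicin served as positive control.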

The next experiment has as its system CAKI-1. Put plainly: Cytotoxicity against human CAKI-1 cells assessed as growth inhibition after 72 hrs by SRB assay. The class given is functional. Conditions: Homo sapiens, CAKI-1, 72 h; read-out: ED50 (the source's name). An outline of the steps:
as §1
On the technique in general: Sulforhodamine B stains cellular protein and so reports cell mass.

In another experiment the test system is KB. Put plainly: Cytotoxicity against human KB cells assessed as growth inhibition after 72 hrs by SRB assay. The class given is functional. The settings on record: Homo sapiens, KB, 72 h; read-out: ED50 (the source's name). The essentials: as §1
The test system of the next experiment is A549. Put plainly: Cytotoxicity against human A549 cells assessed as growth inhibition after 72 hrs by SRB assay. The experiment is classed as functional. Conditions: Homo sapiens, A549, 72 h; read-out: ED50 (the source's name). The essentials:
as §1

A further experiment concerns 1A9. Briefly: Cytotoxicity against human 1A9 cells assessed as growth inhibition after 72 hrs by SRB assay. The class given is functional. The settings on record: Homo sapiens, 1A9, 72 h; read-out: ED50 (the source's name). An outline of the steps: as §1
The subject of another experiment is MCF7. Briefly: Cytotoxicity against human MCF7 cells assessed as growth inhibition after 72 hrs by SRB assay. The class given is functional. Conditions: Homo sapiens, MCF7, 72 h; read-out: ED50 (the source's name). An outline of the steps: as §1
The next experiment relates to SK-MEL-2. Put plainly: Cytotoxicity against human SK-MEL-2 cells assessed as growth inhibition after 72 hrs by SRB assay. Conditions: Homo sapiens, SK-MEL-2, 72 h; read-out: ED50 (the source's name). The experiment is classed as functional. The essentials: as §1
In another experiment the test system is PC-3. Briefly: Cytotoxicity against human PC3 cells assessed as growth inhibition after 72 hrs by SRB assay. The class given is functional. The settings on record: Homo sapiens, PC-3, 72 h; read-out: ED50 (the source's name). The essentials: as §1
The nature of experiment [2]: Cytotoxicity against human […] cells assessed as growth inhibition after 72 hrs by SRB assay. The class given is functional. The settings on record: Homo sapiens, HCT9, 72 h; read-out: ED50 (the source's name). An outline of the steps:
as §1

Experiment [3] can be described thus: Cytotoxicity against human U87MG cells assessed as growth inhibition after 72 hrs by SRB assay. The class given is functional, U-87MG ATCC. The settings on record: Homo sapiens, U-87 MG, 72 h; read-out: ED50 (the source's name). The essentials: as §1

Turning to `C[C@@H]1O[C@H](O[C@H]2CC[C@@]3(C(=O)O[C@@H]4O[C@H](CO)[C@@H](O)[C@H](O)[C@H]4O)[C@H](CC[C@@H]4[C@@H]3CC[C@]3(C)[C@@H](C5=CC(=O)OC5)CC[C@]43O)C2)[C@H](O)[C@H](O)[C@H]1O` [ANTIAROSIDE F], the EC50 in experiment [1] was determined as 2.2 µg/mL (≈ 3.09 µM); in the experiment on CAKI-1, 1.2 µg/mL (≈ 1.68 µM); in the experiment with KB it was 1.8 µg/mL (≈ 2.53 µM); with A549, 0.54 µg/mL (≈ 0.758 µM); in the experiment with 1A9, 0.97 µg/mL (≈ 1.36 µM); in the experiment with MCF7, 1.3 µg/mL (≈ 1.82 µM). Further, the EC50 in the experiment on SK-MEL-2 was 0.32 µg/mL (≈ 0.449 µM); with PC-3 it was 0.89 µg/mL (≈ 1.25 µM); in experiment [2], 3.4 µg/mL (≈ 4.77 µM); in experiment [3], 4.5 µg/mL (≈ 6.31 µM).

For `C[C@H]1O[C@H](O[C@H]2CC[C@]3(C=O)[C@H]4C[C@@H](O)[C@]5(C)[C@@H](C6=CC(=O)OC6)CC[C@]5(O)[C@@H]4CC[C@]3(O)C2)[C@H](O)[C@H](O)[C@H]1O`, the EC50 worked out at 0.15 µg/mL (≈ 0.265 µM) in experiment [1]; 0.072 µg/mL (≈ 0.127 µM) with CAKI-1; 0.14 µg/mL (≈ 0.247 µM) with KB; 0.059 µg/mL (≈ 0.104 µM) with A549; 0.058 µg/mL (≈ 0.102 µM) with 1A9; 0.1 µg/mL (≈ 0.176 µM) in the experiment on MCF7. Further, the EC50 in the experiment with SK-MEL-2 is 0.13 µg/mL (≈ 0.229 µM); in the experiment with PC-3, 0.0044 µg/mL (≈ 0.00777 µM); in experiment [2], 0.15 µg/mL (≈ 0.265 µM); in experiment [3], 0.017 µg/mL (≈ 0.03 µM).

With `CO[C@H]1[C@@H](O[C@H]2CC[C@]3(C=O)[C@H]4C[C@@H](O)[C@]5(C)[C@@H](C6=CC(=O)OC6)CC[C@]5(O)[C@@H]4CC[C@]3(O)C2)O[C@H](C)[C@@H](O)[C@@H]1O` [TOXICARIOSIDE B], the EC50 in experiment [1] was 0.14 µg/mL (≈ 0.241 µM); in the experiment with CAKI-1, 0.07 µg/mL (≈ 0.121 µM); in the experiment on KB it was 0.13 µg/mL (≈ 0.224 µM); with A549, 0.058 µg/mL (≈ 0.0999 µM); in the experiment on 1A9, 0.063 µg/mL (≈ 0.108 µM); with MCF7 it was 0.092 µg/mL (≈ 0.158 µM). Further, the EC50 with SK-MEL-2 is 0.12 µg/mL (≈ 0.207 µM); in the experiment with PC-3, 0.091 µg/mL (≈ 0.157 µM); in experiment [2] it was 0.11 µg/mL (≈ 0.189 µM); in experiment [3] it was 0.13 µg/mL (≈ 0.224 µM).

As to `C[C@@H]1O[C@H](O[C@H]2CC[C@]3(C=O)[C@H]4C[C@@H](O)[C@]5(C)[C@@H](C6=CC(=O)OC6)CC[C@]5(O)[C@@H]4CC[C@]3(O)C2)[C@H](O)[C@H](O)[C@H]1O`, the EC50 in experiment [1] was determined as 0.061 µg/mL (≈ 0.108 µM); in the experiment with CAKI-1, 0.015 µg/mL (≈ 0.0265 µM); in the experiment with KB it was 0.067 µg/mL (≈ 0.118 µM); in the experiment with A549 it was 0.013 µg/mL (≈ 0.0229 µM); in the experiment with 1A9 it was 0.014 µg/mL (≈ 0.0247 µM); in the experiment with MCF7 it was 0.018 µg/mL (≈ 0.0318 µM). The EC50 with SK-MEL-2 was 0.065 µg/mL (≈ 0.115 µM); with PC-3 it was 0.05 µg/mL (≈ 0.0882 µM); in experiment [2] it was 0.066 µg/mL (≈ 0.116 µM); in experiment [3], 0.071 µg/mL (≈ 0.125 µM).

Consider `C[C@]12[C@H](O)C[C@H]3[C@@H](CC[C@]4(O)CCCC[C@]34C=O)[C@@]1(O)CC[C@@H]2C1=CC(=O)OC1` [ANTIARIGENIN], for which the EC50 is 5.1 µg/mL (≈ 12.6 µM) in experiment [1]; 1.3 µg/mL (≈ 3.21 µM) in the experiment with CAKI-1; 5.3 µg/mL (≈ 13.1 µM) with KB; 0.59 µg/mL (≈ 1.46 µM) in the experiment with A549; 0.12 µg/mL (≈ 0.297 µM) in the experiment with 1A9; 1.3 µg/mL (≈ 3.21 µM) in the experiment with MCF7. Also, the EC50 came to 0.41 µg/mL (≈ 1.01 µM) in the experiment on SK-MEL-2, 1.2 µg/mL (≈ 2.97 µM) with PC-3, 4.5 µg/mL (≈ 11.1 µM) in experiment [2] and 4.6 µg/mL (≈ 11.4 µM) in experiment [3].

On to `C[C@@H]1O[C@H](O[C@H]2CC[C@]3(CO)[C@H]4CC[C@]5(C)[C@@H](C6=CC(=O)OC6)CC[C@]5(O)[C@@H]4CC[C@]3(O)C2)[C@H](O)[C@H](O)[C@H]1O` [CONVALLATOXOL], for which the EC50 in experiment [1] came to 0.014 µg/mL (≈ 0.0253 µM); with CAKI-1, 0.0061 µg/mL (≈ 0.011 µM); in the experiment with KB, 0.025 µg/mL (≈ 0.0452 µM); with A549 it was 0.004 µg/mL (≈ 0.00724 µM); in the experiment with 1A9, 0.0076 µg/mL (≈ 0.0138 µM); in the experiment on MCF7, 0.012 µg/mL (≈ 0.0217 µM). In addition, the EC50 with SK-MEL-2 turned out to be 0.014 µg/mL (≈ 0.0253 µM); in the experiment with PC-3 it was 0.013 µg/mL (≈ 0.0235 µM); in experiment [2], 0.02 µg/mL (≈ 0.0362 µM); in experiment [3], 0.036 µg/mL (≈ 0.0651 µM).

Take `C[C@H]1O[C@@H](O[C@H]2CC[C@]3(C)[C@H]4CC[C@]5(C)[C@@H](C6=CC(=O)OC6)CC[C@]5(O)[C@@H]4CC[C@]3(O)C2)[C@H](O)[C@H](O)[C@H]1O` [ANTIAROSIDE A]: the EC50 in [1] was found to be 0.068 µg/mL (≈ 0.127 µM); in the experiment on CAKI-1, 0.018 µg/mL (≈ 0.0335 µM); in the experiment with KB, 0.0097 µg/mL (≈ 0.0181 µM); with A549, 0.044 µg/mL (≈ 0.082 µM); with 1A9 it was 0.02 µg/mL (≈ 0.0373 µM); with MCF7, 0.063 µg/mL (≈ 0.117 µM). In addition, the EC50 with SK-MEL-2 is 0.073 µg/mL (≈ 0.136 µM); in the experiment with PC-3, 0.078 µg/mL (≈ 0.145 µM); in experiment [2], 0.09 µg/mL (≈ 0.168 µM); in experiment [3] it was 0.15 µg/mL (≈ 0.28 µM).
